# Measurements from different studies.
# Target: Mitogen-activated protein kinase 4 (MAPK4, Homo sapiens, UniProt P31152)
Structure (SMILES),test,conditions,remaining binding
C[C@@H]1CCN(c2nccc(-c3cnn4ncccc34)n2)C1,binding,1 µM,100%
Cc1cnc(Nc2ccc(C(=O)N3CCC(N4CCCC4)CC3)cc2)nc1-c1cc2ccccc2s1,"binding, competition with immobilised ligand",1 µM,39%
CC1CCCN1c1nccc(-c2cnn3ncccc23)n1 (stereo not drawn),binding,1 µM,100%
COc1cnc(Nc2cccc(S(N)(=O)=O)c2)nc1N1CCN(c2ccccc2)C(=O)C1,"binding, competition with immobilised ligand",1 µM,99%
CC(=O)c1c(NS(C)(=O)=O)c2cc(-c3ccc(Cl)cc3)c(-c3ccc(Cl)cc3Cl)nc2n(C)c1=O,"cell-free assay, competition with immobilised ligand",1 µM,100%
O=C(NCCCN1CCOCC1)c1ccc(Nc2ncc(Cl)c(-c3ccc(Cl)s3)n2)cc1,"binding, competition with immobilised ligand",1 µM,1.4%
c1ccc(N2CCN(Cc3nc4ccccc4[nH]3)CC2)nc1,"binding, competition with immobilised ligand",1 µM,100%
COc1ncc2cc3ccccc3nc2c1C#N,"cell-free assay, competition with immobilised ligand",5 µM,100%
O=C1NC(c2ccccn2)Sc2ccccc21 (stereo not drawn),"cell-free assay, competition with immobilised ligand",1 µM,86%
CNC(=O)[C@@H]1CC[C@@H](n2c(-c3ccc4cnccc4c3)nc3ccc(C(=O)NCc4cccc(C(N)=O)c4)cc32)C1,"binding, competition with immobilised ligand",1 µM,100%
O=C(c1ccc(Nc2ncc(Cl)c(-c3cc4ccccc4s3)n2)cc1)N1CCC(N2CCCC2)CC1,"binding, competition with immobilised ligand",1 µM,20%
CN(CCCC(F)(F)F)c1nccc(-c2cnn3ncccc23)n1,binding,1 µM,100%
Cn1nc(C(F)(F)F)cc1-c1cnc(N2CCc3cc(S(=O)(=O)Nc4c(F)cc(Cl)cc4F)cc(N4CCCC4=O)c32)nc1,"cell-free assay, competition with immobilised ligand",1 µM,100%
C=CC(=O)N1CCC(C(=O)NCC(=O)N2CCN(c3nc(-c4cnc(N)nc4C(F)F)nc(N4CCOCC4)n3)CC2)CC1,"binding, competition with immobilised ligand",1 µM,97%
N[C@@H]1CCN(c2nccc(-c3cnn4ncccc34)n2)C1,binding,1 µM,100%
CCOCCn1cc(C(=O)Nc2ccc(-n3nc(-c4cccnc4)cc3C(F)(F)F)cn2)ccc1=O,"cell-free assay, competition with immobilised ligand",1 µM,100%
O=C(NCC1CCOCC1)c1n[nH]cc1NC(=O)c1c(F)cccc1F,"binding, competition with immobilised ligand",1 µM,99%
CN(C)c1nccc(-c2cnc3ncccn23)n1,binding,1 µM,98%
CO[C@H]1CC[C@H](CNc2ccc(S(=O)(=O)NC(=O)c3ccc(N4CCN(CC5=C(c6ccc(Cl)cc6)CC(C)(C)CC5)CC4)cc3Oc3cnc4[nH]ccc4c3)cc2[N+](=O)[O-])CC1,"cell-free assay, competition with immobilised ligand",1 µM,100%
CN(C)c1ncc(F)c(-c2cnn3ncccc23)n1,binding,1 µM,100%
C[C@@H](c1ccc(-n2cnc3c(N)ncnc32)cc1)N1CCc2nn(C)c(Cc3ccccc3)c2C1=O,"binding, competition with immobilised ligand",0.1 µM,87%
